Assay results from different studies.
Each line is one published result; the experiments were not run side by side. In brackets after ≈: the same amount, converted by molar mass.

For CCOC(=O)C1=C(C)NC(=O)NC1c1cn(-c2ccccc2)nc1-c1ccccc1 (stereo not shown), the MIC was 62.1 µM (Mycobacterium tuberculosis; microbial growth, resazurin; H37RV).
For NNC(=O)c1ccncc1, the MIC was 8 µg/mL (Mycobacterium tuberculosis; microbial growth; ATCC25177 H37RA; 14 days).
N.N.[Cl][Pt][Cl] gave an IC50 of 2.1 µM (A-431; cell growth or viability, MTT; 72 h).
CCOC(=O)C1=C(C)NC(=NN)NC1c1ccc(F)cc1 (stereo not shown) has an MIC of 85.5 µM (Mycobacterium tuberculosis; microbial growth, resazurin; H37RV).
Cn1c(COc2ccc3nc4ccc(=O)cc-4oc3c2)cnc1[N+](=O)[O-] has an MIC90 of over 256 µM (Mycobacterium tuberculosis; microbial growth; 7 days).
C1N2CN3CN1CP(C2)C3.Cc1cc(C)n(C(C(=O)OC(C)C)n2nc(C)cc2C)n1.F[P-](F)(F)(F)(F)F.[Cu+] has an IC50 of 11.3 µM (A-431; cell growth or viability, MTT; 72 h).
The IC50 of Cc1sc2c(c1C)C(c1ccc(Cl)cc1)=N[C@@H](CC(=O)OC(C)(C)C)c1nnc(C)n1-2 is reported as 0.545 µM (Ramos; cell growth or viability, ATP luminescence; 72 h).
For CC[C@@]1(O)C(=O)OCc2c1cc1n(c2=O)Cc2cc3ccccc3nc2-1, the IC50 was 10.1 µM (HepG2; cell growth or viability, MTT; 48 h).
Cc1cc(C(=O)O)ccc1-c1c2ccc(=O)cc-2oc2cc(OCc3ccc([N+](=O)[O-])o3)ccc12 has an MIC90 of 240 µM (≈ 113 µg/mL) (Mycobacterium tuberculosis; microbial growth; 7 days).
COc1c(N2CC3CCCN(C(=O)OC(C)(C)C)C3C2)c(F)cc2c(=O)c(C(=O)OCc3cnc([N+](=O)[O-])s3)cn(C3CC3)c12 (stereo not shown) gave an MIC of over 8 µM (Mycobacterium tuberculosis; microbial growth; H37RV).
Cn1c([N+](=O)[O-])cnc1COc1ccc2nc3ccc(=O)cc-3oc2c1 gave an MIC90 of over 256 µM (Mycobacterium tuberculosis; microbial growth; 7 days).
COc1cccc(/C=N/N2C(=O)c3ccccc3NC2c2cccc(OC)c2O)c1O (stereo not shown) has an MIC of over 128 µg/mL (Mycobacterium tuberculosis; microbial growth; ATCC25177 H37RA; 14 days).
With CCOC(=O)C1=C(C)N(C(C)=O)C(=O)NC1c1cn(-c2ccccc2)nc1-c1ccccc1 (stereo not shown) the MIC was 56.2 µM (Mycobacterium tuberculosis; microbial growth, resazurin; H37RV).
